# Measurements reported in ChEMBL document CHEMBL1158163, “A re-examination of the difluoromethylenesulfonic acid group as a phosphotyrosine mimic for PTP1B inhibition” (Bioorg Med Chem, 2008).
# pIC50, pKi: −log10 of the molar value. Starred links: 1 amine or outer side, 2 acyl side, 3 side chain; linkers in the order of their positions; H or OH if unused. Non-standard residues stand in square brackets, D forms with d. Residues, ends and D or L forms follow the SMILES beside them. X1 = O=C([C@@H](Cc1cccc(C(F)(F)S(=O)(=O)O)c1)N[*:1])[*:2]; X3 = O=C([C@@H](Cc1cccc(C(F)(F)P(=O)(O)O)c1)N[*:1])[*:2]; X2 = O=C([C@@H](Cc1cccc(CS(=O)(=O)O)c1)N[*:1])[*:2]
# Target: T1, Tyrosine-protein phosphatase non-receptor type 1 (Homo sapiens, UniProt P18031)
# T1 sequence (P18031 whole entry): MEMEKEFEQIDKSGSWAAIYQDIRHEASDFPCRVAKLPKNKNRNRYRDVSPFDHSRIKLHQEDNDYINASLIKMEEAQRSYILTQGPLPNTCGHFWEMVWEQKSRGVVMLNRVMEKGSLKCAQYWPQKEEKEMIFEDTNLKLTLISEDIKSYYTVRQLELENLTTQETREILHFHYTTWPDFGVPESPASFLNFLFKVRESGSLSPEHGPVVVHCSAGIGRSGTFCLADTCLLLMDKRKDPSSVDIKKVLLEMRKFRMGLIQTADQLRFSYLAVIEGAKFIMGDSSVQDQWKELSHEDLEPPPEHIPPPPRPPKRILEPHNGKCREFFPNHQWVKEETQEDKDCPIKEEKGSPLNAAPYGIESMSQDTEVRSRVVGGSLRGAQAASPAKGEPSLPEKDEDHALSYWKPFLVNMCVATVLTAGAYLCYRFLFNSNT
# Test: Inhibition of human PTP1B expressed in Escherichia coli BL21(DE3) cells
# Outline: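 IC50 assay at 25 °C in 50 mM Bis–Tris HCl pH 6.3 with 2% glycerol, 0.1% Triton X-100, 4% DMSO, 4.5 mM DTT, 1.8 mM EDTA (final). DiFMUP substrate at Km (5 µM). Reaction started by adding PTP1B. DiFMU fluorescence (ex 360/em 460 nm) followed for 10 min. Initial rates Vi/Vo fitted semi-log to Vi = Vo/[1+([I]/IC50)^S]+B.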
Structure (SMILES),pIC50,pKi
NS(=O)(=O)c1cc(-c2ccc(CSCc3ccc(C(F)(F)S(=O)(=O)O)c(Br)c3)cc2)ccc1Br,4.89,4.97
CC(C)C[C@H](NC(=O)[C@@H](Cc1cccc(C(F)(F)P(=O)(O)O)c1)NC(=O)[C@H](CCC(=O)O)NC(=O)[C@H](CC(=O)O)NC(=O)[C@H](C)NC(=O)[C@@H](N)CC(=O)O)C(N)=O (H-DADE[X3]L-NH2),,7.62
O=P(O)(O)C(F)(F)c1ccc2ccccc2c1,4.46,
NS(=O)(=O)c1cc(-c2ccc(CSCc3ccc(CS(=O)(=O)O)c(Br)c3)cc2)ccc1Br,4.72,4.99
CC(C)C[C@H](NC(=O)[C@@H](Cc1cccc(CS(=O)(=O)O)c1)NC(=O)[C@H](CCC(=O)O)NC(=O)[C@H](CC(=O)O)NC(=O)[C@H](C)NC(=O)[C@@H](N)CC(=O)O)C(N)=O (H-DADE[X2]L-NH2),4.36,

# Other lines, results leading:
pIC50,pKi,Structure (SMILES)
8.22,,NS(=O)(=O)c1cc(-c2ccc(CSCc3ccc(C(F)(F)P(=O)(O)O)c(Br)c3)cc2)ccc1Br
7.52,7.62,NS(=O)(=O)C(F)(F)c1cc(-c2ccc(CSCc3ccc(C(F)(F)P(=O)(O)O)c(Br)c3)cc2)ccc1Br
5.00,,CC(C)C[C@H](NC(=O)[C@@H](Cc1cccc(C(F)(F)S(=O)(=O)O)c1)NC(=O)[C@H](CCC(=O)O)NC(=O)[C@H](CC(=O)O)NC(=O)[C@H](C)NC(=O)[C@@H](N)CC(=O)O)C(N)=O (H-DADE[X1]L-NH2)
5.22,5.48,NS(=O)(=O)C(F)(F)c1cc(-c2ccc(CSCc3ccc(C(F)(F)S(=O)(=O)O)c(Br)c3)cc2)ccc1Br
